Results gathered from unrelated publications.
Protocols differ between the studies behind these lines.

The IC50 of `O=C(Cn1ccnc1[N+](=O)[O-])NCc1ccccc1` is reported as 0.352 µg/mL (Trypanosoma cruzi; parasite growth; rat Myoblast, TULAHUEN; intracellular, amastigote).
The inhibition of `Nc1ncnc2c([C@@H]3N[C@H](CO)[C@@H](O)[C@H]3O)c[nH]c12` is reported as 0% (human respiratory syncytial virus; viral replication, inhibitor; MA104; 0.9 µM).
`O=c1[nH]c2c(-c3ccccc3)csc2c(=O)n1O` gave an inhibition of 5.3% (Human betaherpesvirus 5; viral replication, inhibitor; 10 µM, 7 days).
`COc1cccc(-c2nc(C(=O)NCc3ccc(C)cc3)c(O)c3ncccc23)c1` has an EC50 of 24 µM (Human betaherpesvirus 5; viral replication, inhibitor; HFF).
For `O=C1c2ccccc2C(c2ccccc2)C(=O)N1OCc1ccccc1` (stereo not shown), the inhibition was 12% (Human betaherpesvirus 5; viral replication, inhibitor; 10 µM, 7 days).
`Cc1ccc(CNC(=O)c2nc(Cl)c3cccnc3c2O)cc1` has an EC50 of 21 µM (Human betaherpesvirus 5; viral replication, inhibitor; HFF).
For `Cc1sc2[nH]c(=O)n(O)c(=O)c2c1C`, the inhibition was -5.1% (Human betaherpesvirus 5; viral replication, inhibitor; 10 µM, 7 days).
`Cc1ccc(CNC(=O)c2nc(-c3ccccc3)c3cccnc3c2O)cc1` gave an EC50 of 31 µM (Human betaherpesvirus 5; viral replication, inhibitor; HFF).
`O=S(=O)(c1ccc(-c2ccc3ncnc(Nc4ccc(OCc5ccccc5)c(Cl)c4)c3c2)cc1)N1CCOCC1` gave an inhibition of 9% (Trypanosoma cruzi; parasite growth, absorbance; NIH3T3, TULAHUEN; 10 µM, intracellular, amastigote).
The IC50 of `Nc1ccn(C[C@@H](CO)OCP(=O)(O)O)c(=O)n1` is reported as 280 nM (Human betaherpesvirus 5; viral replication).
